The results in this text go back to ChEMBL document CHEMBL4425125, “Development of a Dual-Acting Antibacterial Agent (TNP-2092) for the Treatment of Persistent Bacterial Infections” (J Med Chem, 2016).

Molecules are shown by their SMILES. In brackets after ≈: the same amount, converted by molar mass. Where only a bound is given, the exact number is not on record here.

Test [1] can be described thus: Inhibition of wild type Staphylococcus aureus RNA polymerase assessed as reduction in RNA product formation.
The nature of test [2]: Inhibition of RIF-resistant Staphylococcus aureus RNA polymerase RpoB H481Y mutant assessed as reduction in RNA product formation.
In test [3] the test system is Staphylococcus aureus. The test can be described thus: Antimicrobial activity against Staphylococcus aureus isogenic forms expressing gyrA S84L mutant. Format: functional.
The subject of test [4] is Staphylococcus aureus. The test can be described thus: Antimicrobial activity against wild type Staphylococcus aureus. Format: functional.
Test [5] relates to Staphylococcus aureus. The test is described as follows: Antimicrobial activity against Staphylococcus aureus isogenic forms expressing parC S80F mutant. It counts as functional. Put shortly: (§1)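 MIC (μg/mL) on otherwise isogenic derivatives of S. aureus ATCC 29213 that carry the rifamycin-resistance allele rpoB H481Y and/or the quinolone-resistance alleles parC S80F and gyrA S84L. The wild-type parent is the reference strain. MICs were determined both by agar dilution and by broth dilution, tested side by side on the same panel.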

Test [6] deals with Staphylococcus aureus. The test is described as follows: Antimicrobial activity against Staphylococcus aureus isogenic forms expressing gyrA S84L and parC S80F mutant. It counts as functional. Put shortly:
as §1

In test [7] the test system is Staphylococcus aureus. The test can be described thus: Antimicrobial activity against Staphylococcus aureus isogenic forms expressing rpoB H481Y mutant. Format: functional.
For test [8], the system named is Staphylococcus aureus. The test is described as follows: Antimicrobial activity against Staphylococcus aureus isogenic forms expressing rpoB H481Y and gyrA S84L mutant. It counts as functional.
Test [9] concerns Staphylococcus aureus. The test is described as follows: Antimicrobial activity against Staphylococcus aureus isogenic forms expressing rpoB H481Y and parC S80F mutant. Format: functional. Put shortly: as §1
Test [10] has as its system Staphylococcus aureus. The test is described as follows: Antimicrobial activity against Staphylococcus aureus isogenic forms expressing rpoB H481Y/gyrA S84L/parC S80F mutant. It counts as functional. The method in brief:
as §1

For test [11], the system named is Staphylococcus aureus. The test can be described thus: Antimicrobial activity against methicillin-sensitive Staphylococcus aureus clinical isolates by broth dilution method. Format: functional.
For test [12], the system named is Staphylococcus aureus. The test is described as follows: Antimicrobial activity against methicillin-resistant Staphylococcus aureus clinical isolates by broth dilution method. Format: functional. A general note: Broth dilution looks for growth in wells or tubes with falling amounts of substance.
The test system of test [13] is Staphylococcus epidermidis. The test is described as follows: Antimicrobial activity against methicillin-sensitive Staphylococcus epidermidis clinical isolates by broth dilution method. Format: functional.
Test [14] relates to Staphylococcus epidermidis. The test can be described thus: Antimicrobial activity against methicillin-resistant Staphylococcus epidermidis clinical isolates by broth dilution method. Format: functional.
Test [15] concerns Streptococcus pyogenes. The test is described as follows: Antimicrobial activity against Streptococcus pyogenes clinical isolates by broth dilution method. Format: functional.
The test system of test [16] is Streptococcus agalactiae. The test is described as follows: Antimicrobial activity against Streptococcus agalactiae clinical isolates by broth dilution method. Format: functional.
Test [17] concerns Streptococcus pneumoniae. The test can be described thus: Antimicrobial activity against Streptococcus pneumoniae clinical isolates by broth dilution method. Format: functional.
Test [18] relates to Staphylococcus aureus. The test can be described thus: Antimicrobial activity against methicillin-resistant Staphylococcus aureus 67-0. Format: functional.
For test [19], the system named is Staphylococcus aureus. The test can be described thus: Bactericidal activity against methicillin-resistant Staphylococcus aureus 67-0. Format: functional.
Test [20] deals with Topoisomerase IV (Staphylococcus aureus) (UniProt P0C1U9+P0C1S7).
The target of test [21] is DNA gyrase (Staphylococcus aureus) (UniProt P0A0K8+P20831).
Test [22] concerns Staphylococcus aureus.
Test [23] concerns the target DNA topoisomerase 2-alpha (Homo sapiens) (UniProt P11388).

As for `CO[C@H]1/C=C/O[C@@]2(C)Oc3c(C)c(O)c4c(O)c(c(/C=N/N5CCN(C)CC5)c(O)c4c3C2=O)NC(=O)/C(C)=C\C=C\[C@H](C)[C@H](O)[C@@H](C)[C@@H](O)[C@@H](C)[C@H](OC(C)=O)[C@@H]1C` [RIFAMPIN], the figures for the IC50 in [1] and in [2] were 15 nM and above 25 µM, respectively. The MIC (in general, the smallest concentration in the dilution series that meets the test's criterion for growth inhibition) is 0.008 µg/mL (≈ 0.00972 µM) in test [3]; 0.008 µg/mL (≈ 0.00972 µM) in test [4]; 0.008 µg/mL (≈ 0.00972 µM) in [5]; 0.008 µg/mL (≈ 0.00972 µM) in [6]; above 250 µg/mL in test [7]; above 250 µg/mL in [8]. For the same compound, the MIC was above 250 µg/mL in test [9]; above 250 µg/mL in test [10]; 0.008 to 4 µg/mL (≈ 0.00972 to 4.86 µM) in test [12]; “>=0.004 - 4 ug ml-1” in [14]; 0.03 to 2 µg/mL (≈ 0.0365 to 2.43 µM) in [16]; 0.12 to 1 µg/mL (≈ 0.146 to 1.22 µM) in test [17]. The MIC in test [18] is 8 ng/mL (≈ 0.00972 µM). The MIC50 (as a rule, an inhibitory concentration at the 50% level, which refers to growth in some studies and to a panel of isolates in others) in test [11] came out at 0.015 µg/mL (≈ 0.0182 µM); in [12], 0.015 µg/mL (≈ 0.0182 µM); in test [13] it was 0.015 µg/mL (≈ 0.0182 µM); in test [14] (Staphylococcus epidermidis), 0.015 µg/mL (≈ 0.0182 µM); in test [15] it was 0.06 µg/mL (≈ 0.0729 µM); in [16], 0.12 µg/mL (≈ 0.146 µM). Moreover, in [17], the MIC50 was found to be 0.25 µg/mL (≈ 0.304 µM). Moreover, the MIC90 (in general, an inhibitory concentration at the 90% level, which refers to growth in some studies and to a panel of isolates in others) is 0.015 µg/mL (≈ 0.0182 µM) in test [11]; 0.015 µg/mL (≈ 0.0182 µM) in test [12]; 0.015 µg/mL (≈ 0.0182 µM) in test [13]; above 4 µg/mL in [14] (Staphylococcus epidermidis); 0.12 µg/mL (≈ 0.146 µM) in test [15]; 0.12 µg/mL (≈ 0.146 µM) in test [16]. In [17], this compound displayed an MIC90 of 0.25 µg/mL (≈ 0.304 µM). For the same compound, in test [19], the MBC (usually the lowest tested concentration that kills the bacteria rather than only halting them) amounted to 2 µg/mL (≈ 2.43 µM).

Consider `COc1c(N2CCNC(C)C2)c(F)cc2c(=O)c(C(=O)O)cn(C3CC3)c12` (configuration not stated) [GATIFLOXACIN], for which the MIC in test [3] was determined as 0.12 µg/mL (≈ 0.32 µM); in [4], 0.06 µg/mL (≈ 0.16 µM); in test [5] it was 0.25 µg/mL (≈ 0.666 µM); in test [6], 8 µg/mL (≈ 21.3 µM); in test [7], 0.06 µg/mL (≈ 0.16 µM); in test [8] it was 0.12 µg/mL (≈ 0.32 µM). Moreover, the values for the MIC in test [9] and in test [10] were 0.25 µg/mL (≈ 0.666 µM) and 8 µg/mL (≈ 21.3 µM), respectively. The CC50 in [20] was 200 nM; in [21], 700 nM; in test [22], 13 µM; in test [23], above 150 µM.
